Results as given in ChEMBL document CHEMBL1687778, “Genetic determinants involved in the susceptibility of Pseudomonas aeruginosa to beta-lactam antibiotics” (2010).
In brackets after ≈: the same amount, converted by molar mass.

Tests used:
Assay type in all cases: functional
Pseudomonas aeruginosa [1] = assay: Antimicrobial activity against Pseudomonas aeruginosa PA14 PA0011 harboring mutation in putative 2-OH-lauroyltransferase by Etest method
Outline: (§1)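 Overnight LB cultures (37°C) diluted in sterile 0.85% NaCl to about 1 × 10^7 CFU/ml. 100 µl spread on Mueller-Hinton agar, one Etest strip per plate, 18 h at 37°C. Ceftazidime, imipenem and meropenem tested. Wild-type PA14 plate included in each set. Each mutant verified in triplicate.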

Pseudomonas aeruginosa [2] = assay: Antimicrobial activity against Pseudomonas aeruginosa PA14 PA14_43090 harboring mutation in hypothetical protein by Etest method; outline: as §1
Pseudomonas aeruginosa [3] = assay: Antimicrobial activity against Pseudomonas aeruginosa PA14 PA0479 harboring mutation in putative transcriptional regulator, LysR family by Etest method; outline: as §1
Pseudomonas aeruginosa [4] = assay: Antimicrobial activity against Pseudomonas aeruginosa PA14 PA2615 harboring ftsK mutant gene by Etest method; outline: as §1
Pseudomonas aeruginosa [5] = assay: Antimicrobial activity against Pseudomonas aeruginosa PA14 PA2128 harboring cupA1 mutant gene by Etest method; outline: as §1
Pseudomonas aeruginosa [6] = assay: Antimicrobial activity against Pseudomonas aeruginosa PA14 PA1195 harboring mutation in putative dimethylarginine dimethylaminohydrolase by Etest method; outline: as §1
Pseudomonas aeruginosa [7] = assay: Antimicrobial activity against Pseudomonas aeruginosa PA14 PA4753 harboring mutation in putative RNA-binding protein by Etest method
Outline: (§2)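 Etest MIC. Overnight LB cultures at 37°C were diluted in sterile 0.85% NaCl to about 1 × 10^7 CFU/ml. 100 µl was spread on Mueller-Hinton agar, one strip was placed per plate, and plates were incubated at 37°C for 18 h. Equal cell numbers were seeded per plate, and results were verified in triplicate. PA14 wild type was included in each set as a susceptibility control.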

Pseudomonas aeruginosa [8] = assay: Antimicrobial activity against Pseudomonas aeruginosa PA14 PA4069 harboring mutation in putative dTDP-4-rhamnose reductase-related protein by Etest method; outline: as §2
Pseudomonas aeruginosa [9] = assay: Antimicrobial activity against Pseudomonas aeruginosa PA14 PA5443 harboring uvrD mutant gene by Etest method; outline: as §2
Pseudomonas aeruginosa [10] = assay: Antimicrobial activity against Pseudomonas aeruginosa PA14 PA5038 harboring aroB mutant gene by Etest method; outline: as §2
Pseudomonas aeruginosa [11] = assay: Antimicrobial activity against Pseudomonas aeruginosa PA14 PA14_59780 harboring rcsC mutant gene by Etest method; outline: as §1
Pseudomonas aeruginosa [12] = assay: Antimicrobial activity against Pseudomonas aeruginosa PA14 PA3433 harboring mutation in putative transcriptional regulator, LysR family by Etest method; outline: as §2
Pseudomonas aeruginosa [13] = assay: Antimicrobial activity against Pseudomonas aeruginosa PA14 PA5001 harboring mutation in conserved hypothetical protein by Etest method; outline: as §2
Pseudomonas aeruginosa [14] = assay: Antimicrobial activity against Pseudomonas aeruginosa PA14 PA14_07490/07510 harboring mutation in intergenic region by Etest method; outline: as §1
Pseudomonas aeruginosa [15] = assay: Antimicrobial activity against Pseudomonas aeruginosa PA14 PA3978 harboring mutation in hypothetical protein by Etest method; outline: as §2
Pseudomonas aeruginosa [16] = assay: Antimicrobial activity against Pseudomonas aeruginosa PA14 PA14_23430 harboring mutation in putative heparinase by Etest method; outline: as §1
Pseudomonas aeruginosa [17] = assay: Antimicrobial activity against Pseudomonas aeruginosa PA14 PA3520 harboring mutation in putative periplasmic metal-binding protein by Etest method; outline: as §2
Pseudomonas aeruginosa [18] = assay: Antimicrobial activity against Pseudomonas aeruginosa PA14 PA5366 harboring pstB mutant gene by Etest method; outline: as §2
Pseudomonas aeruginosa [19] = assay: Antimicrobial activity against Pseudomonas aeruginosa PA14 PA0503 harboring mutation in Putative biotin synthesis protein BioC by Etest method; outline: as §1
Pseudomonas aeruginosa [20] = assay: Antimicrobial activity against Pseudomonas aeruginosa PA14 PA3145 harboring wbpL mutant gene by Etest method; outline: as §1
Pseudomonas aeruginosa [21] = assay: Antimicrobial activity against Pseudomonas aeruginosa PA14 PA3667 harboring mutation in putative cysteine sulfinate desulfinase by Etest method; outline: as §2
Pseudomonas aeruginosa [22] = assay: Antimicrobial activity against Pseudomonas aeruginosa PA14 PA5130 harboring mutation in putative rhodanese-like domain protein by Etest method; outline: as §2
Pseudomonas aeruginosa [23] = assay: Antimicrobial activity against Pseudomonas aeruginosa PA14 PA0420 harboring bioA mutant gene by Etest method; outline: as §1
Pseudomonas aeruginosa [24] = assay: Antimicrobial activity against Pseudomonas aeruginosa PA14 PA1483 harboring cycH mutant gene by Etest method; outline: as §1
Pseudomonas aeruginosa [25] = assay: Antimicrobial activity against Pseudomonas aeruginosa PA14 PA3247 harboring mutation in putative aspartyl aminopeptidase by Etest method; outline: as §1
Pseudomonas aeruginosa [26] = assay: Antimicrobial activity against Pseudomonas aeruginosa PA14 PA4550 harboring fimU mutant gene by Etest method; outline: as §2
Pseudomonas aeruginosa [27] = assay: Antimicrobial activity against Pseudomonas aeruginosa PA14 PA3141 harboring wbpM mutant gene by Etest method; outline: as §1
Pseudomonas aeruginosa [28] = assay: Antimicrobial activity against Pseudomonas aeruginosa PA14 PA4748 harboring tpiA mutant gene by Etest method; outline: as §2
Pseudomonas aeruginosa [29] = assay: Antimicrobial activity against Pseudomonas aeruginosa PA14 PA2621 harboring clpS mutant gene by Etest method; outline: as §1
Pseudomonas aeruginosa [30] = assay: Antimicrobial activity against Pseudomonas aeruginosa PA14 PA2487 harboring mutation in hypothetical protein by Etest method; outline: as §1
Pseudomonas aeruginosa [31] = assay: Antimicrobial activity against Pseudomonas aeruginosa PA14 PA5174 harboring mutation in putative beta-ketoacyl synthase by Etest method; outline: as §2
Pseudomonas aeruginosa [32] = assay: Antimicrobial activity against Pseudomonas aeruginosa PA14 PA4527 harboring pilC mutant gene by Etest method; outline: as §2
Pseudomonas aeruginosa [33] = assay: Antimicrobial activity against Pseudomonas aeruginosa PA14 PA14_06490 harboring mutation in hypothetical protein by Etest method; outline: as §1
Pseudomonas aeruginosa [34] = assay: Antimicrobial activity against Pseudomonas aeruginosa PA14 PA3620 harboring mutS mutant gene by Etest method; outline: as §2
Pseudomonas aeruginosa [35] = assay: Antimicrobial activity against Pseudomonas aeruginosa PA14 PA4946 harboring mutL mutant gene by Etest method; outline: as §2
Pseudomonas aeruginosa [36] = assay: Antimicrobial activity against Pseudomonas aeruginosa PA14 PA3704 harboring wspE mutant gene by Etest method; outline: as §2
Pseudomonas aeruginosa [37] = assay: Antimicrobial activity against Pseudomonas aeruginosa PA14 PA5192 harboring pckA mutant gene by Etest method; outline: as §2
Pseudomonas aeruginosa [38] = assay: Antimicrobial activity against Pseudomonas aeruginosa PA14 PA5003 harboring mutation in conserved hypothetical protein by Etest method; outline: as §2
Pseudomonas aeruginosa [39] = assay: Antimicrobial activity against Pseudomonas aeruginosa PA14 PA14_23420 harboring mutation in putative zinc-binding dehydrogenase by Etest method; outline: as §1
Pseudomonas aeruginosa [40] = assay: Antimicrobial activity against Pseudomonas aeruginosa PA14 PA1348 harboring mutation in conserved hypothetical protein by Etest method; outline: as §1
Pseudomonas aeruginosa [41] = assay: Antimicrobial activity against Pseudomonas aeruginosa PA14 PA4393 harboring mutation in putative permease by Etest method; outline: as §2
Pseudomonas aeruginosa [42] = assay: Antimicrobial activity against Pseudomonas aeruginosa PA14 PA0958 harboring oprD mutant gene by Etest method; outline: as §1
Pseudomonas aeruginosa [43] = assay: Antimicrobial activity against Pseudomonas aeruginosa PA14 PA4007 harboring proA mutant gene by Etest method; outline: as §2
Pseudomonas aeruginosa [44] = assay: Antimicrobial activity against Pseudomonas aeruginosa PA14 PA0402 harboring pyrB mutant gene by Etest method; outline: as §1
Pseudomonas aeruginosa [45] = assay: Antimicrobial activity against Pseudomonas aeruginosa PA14 PA3818 harboring suhB mutant gene by Etest method; outline: as §2
Pseudomonas aeruginosa [46] = assay: Antimicrobial activity against Pseudomonas aeruginosa PA14 PA4088 harboring mutation in putative aminotransferase by Etest method; outline: as §2
Pseudomonas aeruginosa [47] = assay: Antimicrobial activity against Pseudomonas aeruginosa PA14 PA1553 harboring mutation in putative cytochrome c oxidase, cbb3 type, subunit II by Etest method; outline: as §1

SMILES: CC(C)(O/N=C(\C(=O)N[C@@H]1C(=O)N2C(C(=O)[O-])=C(C[n+]3ccccc3)CS[C@H]12)c1csc(N)n1)C(=O)O [CEFTAZIDIME]
- MIC (Pseudomonas aeruginosa [1]): 0.38 µg/mL (≈ 0.695 µM)
- MIC (Pseudomonas aeruginosa [2]): 2 µg/mL (≈ 3.66 µM)
- MIC (Pseudomonas aeruginosa [3]): 2 µg/mL (≈ 3.66 µM)
- MIC (Pseudomonas aeruginosa [4]): 0.25 µg/mL (≈ 0.457 µM)
- MIC (Pseudomonas aeruginosa [5]): 0.5 µg/mL (≈ 0.915 µM)
- MIC (Pseudomonas aeruginosa [6]): 0.5 µg/mL (≈ 0.915 µM)
- MIC (Pseudomonas aeruginosa [7]): 0.25 µg/mL (≈ 0.457 µM)
- MIC (Pseudomonas aeruginosa [8]): 0.75 µg/mL (≈ 1.37 µM)
- MIC (Pseudomonas aeruginosa [9]): 1.5 µg/mL (≈ 2.74 µM)
- MIC (Pseudomonas aeruginosa [10]): 3 µg/mL (≈ 5.49 µM)
- MIC (Pseudomonas aeruginosa [11]): 0.38 µg/mL (≈ 0.695 µM)
- MIC (Pseudomonas aeruginosa [12]): 0.5 µg/mL (≈ 0.915 µM)
- MIC (Pseudomonas aeruginosa [13]): 3 µg/mL (≈ 5.49 µM)
- MIC (Pseudomonas aeruginosa [14]): 0.5 µg/mL (≈ 0.915 µM)
- MIC (Pseudomonas aeruginosa [15]): 0.75 µg/mL (≈ 1.37 µM)
- MIC (Pseudomonas aeruginosa [16]): 2 µg/mL (≈ 3.66 µM)
- MIC (Pseudomonas aeruginosa [17]): 1.5 µg/mL (≈ 2.74 µM)
- MIC (Pseudomonas aeruginosa [18]): 0.75 µg/mL (≈ 1.37 µM)
- MIC (Pseudomonas aeruginosa [19]): 0.5 µg/mL (≈ 0.915 µM)
- MIC (Pseudomonas aeruginosa [20]): 2 µg/mL (≈ 3.66 µM)
- MIC (Pseudomonas aeruginosa [21]): 3 µg/mL (≈ 5.49 µM)
- MIC (Pseudomonas aeruginosa [22]): 0.75 µg/mL (≈ 1.37 µM)
- MIC (Pseudomonas aeruginosa [23]): 0.5 µg/mL (≈ 0.915 µM)
- MIC (Pseudomonas aeruginosa [24]): 0.5 µg/mL (≈ 0.915 µM)
- MIC (Pseudomonas aeruginosa [25]): 2 µg/mL (≈ 3.66 µM)
- MIC (Pseudomonas aeruginosa [26]): 2 µg/mL (≈ 3.66 µM)
- MIC (Pseudomonas aeruginosa [27]): 2 µg/mL (≈ 3.66 µM)
- MIC (Pseudomonas aeruginosa [28]): 1.5 µg/mL (≈ 2.74 µM)
- MIC (Pseudomonas aeruginosa [29]): 4 µg/mL (≈ 7.32 µM)
- MIC (Pseudomonas aeruginosa [30]): 2 µg/mL (≈ 3.66 µM)
- MIC (Pseudomonas aeruginosa [31]): 1 µg/mL (≈ 1.83 µM)
- MIC (Pseudomonas aeruginosa [32]): 2 µg/mL (≈ 3.66 µM)
- MIC (Pseudomonas aeruginosa [33]): 2 µg/mL (≈ 3.66 µM)
- MIC (Pseudomonas aeruginosa [34]): 2 µg/mL (≈ 3.66 µM)
- MIC (Pseudomonas aeruginosa [35]): 1.5 µg/mL (≈ 2.74 µM)
- MIC (Pseudomonas aeruginosa [36]): 2 µg/mL (≈ 3.66 µM)
- MIC (Pseudomonas aeruginosa [37]): 0.5 µg/mL (≈ 0.915 µM)
- MIC (Pseudomonas aeruginosa [38]): 3 µg/mL (≈ 5.49 µM)
- MIC (Pseudomonas aeruginosa [39]): 2 µg/mL (≈ 3.66 µM)
- MIC (Pseudomonas aeruginosa [40]): 1.5 µg/mL (≈ 2.74 µM)
- MIC (Pseudomonas aeruginosa [41]): 0.75 µg/mL (≈ 1.37 µM)
- MIC (Pseudomonas aeruginosa [42]): 0.75 µg/mL (≈ 1.37 µM)
- MIC (Pseudomonas aeruginosa [43]): 0.75 µg/mL (≈ 1.37 µM)
- MIC (Pseudomonas aeruginosa [44]): 0.38 µg/mL (≈ 0.695 µM)
- MIC (Pseudomonas aeruginosa [45]): 0.5 µg/mL (≈ 0.915 µM)
- MIC (Pseudomonas aeruginosa [46]): 0.25 µg/mL (≈ 0.457 µM)
- MIC (Pseudomonas aeruginosa [47]): 0.75 µg/mL (≈ 1.37 µM)
